B1: Vitamin K-dependent gamma-carboxylase (Homo sapiens), P38435 (protein)
chain: MAVSAGSARTSPSSDKVQKDKAELISGPRQDSRIGKLLGFEWTDLSSWRRLVTLLNRPTDPASLAVFRFLFGFLMVLDIPQERGLSSLDRKYLDGLDVCRFPLLDALRPLPLDWMYLVYTIMFLGALGMMLGLCYRISCVLFLLPYWYVFLLDKTSWNNHSYLYGLLAFQLTFMDANHYWSVDGLLNAHRRNAHVPLWNYAVLRGQIFIVYFIAGVKKLDADWVEGYSMEYLSRHWLFSPFKLLLSEELTSLLVVHWGGLLLDLSAGFLLFFDVSRSIGLFFVSYFHCMNSQLFSIGMFSYVMLASSPLFCSPEWPRKLVSYCPRRLQQLLPLKAAPQPSVSCVYKRSRGKSGQKPGLRHQLGAAFTLLYLLEQLFLPYSHFLTQGYNNWTNGLYGYSWDMMVHSRSHQHVKITYRDGRTGELGYLNPGVFTQSRRWKDHADMLKQYATCLSRLLPKYNVTEPQIYFDIWVSINDRFQQRIFDPRVDIVQAAWSPFQRTSWVQPLLMDLSPWRAKLQEIKSSLDNHTEVVFIADFPGLHLENFVSEDLGNTSIQLLQGEVTVELVAEQKNQTLREGEKMQLPAGEYHKVYTTSPSPSCYMYVYVNTTELALEQDLAYLQELKEKVENGSETGPLPPELQPLLEGEVKGGPEPTPLVQTFLRRQQRLQEIERRRNTPFHERFFRFLLRKLYVFRRSFLMTCISLRNLILGRPSLEQLAQEVTYANLRPFEAVGELNPSNTDSSHSNPPESNPDPVHSEF

How the values were obtained:
[1] = system: MG-63; assay: Induction of apoptosis against human MG63 cells after 72 hrs; assay type: functional, cell-based
Summary of the method: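 MG-63 osteosarcoma cells, double thymidine block (2.5 mM, 12 h each) for S-phase synchronization. Treated 3 days at 10^-5 and 10^-6 M in DMEM. Permeabilized with 0.2% Triton X plus RNase, 37 °C for 1 h. Stained with propidium iodide 50 µg/mL, 4 °C for 20 min. DNA content by flow cytometry, 488 nm. Mean ± SD of three independent experiments.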

[2] = system: Vitamin K-dependent gamma-carboxylase (Mus musculus); assay: Ratio of Vmax to Km assessed as 14CO2 incorporation for 30 mins
[3] = substrate: CC(C)=CCC/C(C)=C/CC/C(C)=C/CC/C(C)=C/CC1=C(C)C(=O)c2ccccc2C1=O; assay: (§1) Activity for gamma-glutamylcarboxylase assessed as 14CO2 incorporation
Summary of the method: (§2)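 Mouse liver microsomal γ-glutamylcarboxylase. Reduced (hydroquinone) vitamin K as cofactor, 8 concentrations. Fixed enzyme level with 3.6 mM FLEEL substrate. Buffer: 16 µM ProFIX19 propeptide, 1.4 mM NaH14CO3, 25 mM MOPS pH 7.0, 500 mM NaCl, 0.16% phosphatidylcholine, 0.16% CHAPS, 8 mM DTT, 0.8 M ammonium sulfate. 14CO2 incorporated into peptide over 30 min counted by scintillation. Km and Vmax from initial rates by double-reciprocal plot.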

[4] = substrate: CC1=C(C/C=C(\C)CC/C=C(\C)CC/C=C(\C)CC/C=C(\C)CO)C(=O)c2ccccc2C1=O; assay: as §1; summary of the method: as §2
[5] = substrate: CC(C)=CCC/C(C)=C/CC/C(C)=C/CC/C(C)=C/CC1=C(C)C(=O)c2ccccc2C1=O; assay: (§3) Activity for gamma-glutamylcarboxylase assessed as 14CO2 incorporation for 30 mins; summary of the method: as §2
[6] = substrate: CC1=C(C/C=C(\C)CC/C=C(\C)CC/C=C(\C)CC/C=C(\C)CO)C(=O)c2ccccc2C1=O; assay: as §3; summary of the method: as §2

Row | Molecule | Activity [1] | further results
1 | CC1=C(C/C=C(\C)CC/C=C(\C)CC/C=C(\C)CC/C=C(\C)CO)C(=O)c2ccccc2C1=O | Dose-dependent effect | Vmax/Km [2]: 50 pmol/microM
2 | CC(C)=CCC/C(C)=C/CC/C(C)=C/CC/C(C)=C/CC1=C(C)C(=O)c2ccccc2C1=O | Dose-dependent effect | –
3 | CC1=C(C/C=C(\C)CC/C=C(\C)CO)C(=O)c2ccccc2C1=O | Dose-dependent effect | –
4 | CC(C)=CCC/C(C)=C/CC1=C(C)C(=O)c2ccccc2C1=O | Dose-dependent effect | –
5 | CC1=C(C/C=C(\C)CC/C=C(\C)CC/C=C(\C)C=O)C(=O)c2ccccc2C1=O | Dose-dependent effect | –
6 | CC1=C(C/C=C(\C)CC/C=C(\C)C=O)C(=O)c2ccccc2C1=O | Dose-dependent effect | –
7 | CC1=C(C/C=C(\C)CC/C=C(\C)CC/C=C(\C)CC/C=C(\C)C=O)C(=O)c2ccccc2C1=O | Dose-dependent effect | –
8 | CC1=C(C/C=C(\C)CC/C=C(\C)CC/C=C(\C)CO)C(=O)c2ccccc2C1=O | Dose-dependent effect | –
9 | CC(C)=CCC/C(C)=C/CC/C(C)=C/CC1=C(C)C(=O)c2ccccc2C1=O | Dose-dependent effect | –
10 | B1 | – | Km [3]: 13.3 µM; Km [4]: 2 µM; Vmax [5]: 126 pmol; Vmax [6]: 99.9 pmol
